Measurements gathered from unrelated publications.
Each line is one published result; the experiments were not run side by side.
Medium: plasma

SMILES	test system	setting	Tmax
Cl.[2H]C([2H])([2H])CC(=O)c1cnc(NC(=O)C2CC2)cc1Nc1cccc(-c2ncn(C([2H])([2H])[2H])n2)c1OC	human	oral, 10 mg, multiple doses, once daily, fasted	1.6 h
CN1CC[C@@H](c2c(O)cc(O)c3c(=O)cc(-c4ccc(C(F)(F)F)cc4Cl)oc23)[C@@H]1CO	human	oral, 200 mg, patients	5.2 h
Cc1ccc(C(=O)Nc2ccc(CN3CCN(C)CC3)c(C(F)(F)F)c2)cc1C#Cc1cnc2[nH]ncc2c1	human	oral, 20 mg, healthy volunteers	8 h
NS(=O)(=O)OC[C@@H]1C[C@@H](n2ccc3c(N[C@H]4CCc5ccccc54)ncnc32)C[C@@H]1O	human	intravenous, 15 mg/m², patients	1.13 h
COc1ccc([C@@H](O)c2cc(-c3ncnc4cc(N5CCOCC5)ccc34)c(F)cc2Cl)nn1	human	oral, 250 mg, single dose, patients	1.03 h
CNC(=O)n1ccc2cc(Oc3ccnc(NC(=O)c4ccc(C5CCN(CCO)CC5)cc4)c3)c(OCCOC)cc21	human	oral, 35 mg, single dose, fasted, healthy volunteers	3 h
CC(C)n1c(Nc2cccnc2)nc2cnc(Nc3ccc(N4CCN(C)CC4)cc3)nc21	male human	oral, 150 mg, single dose, healthy volunteers	1.5 h
Cn1cc(Nc2nc(N)nc(-c3cccc(-n4ccc5cc(C6CC6)cc(F)c5c4=O)c3CO)n2)cn1	human	oral, 300 mg, single dose, fasted, healthy volunteers	2 h
C[C@H](O)C(=O)C1=Nc2c(nc(N)[nH]c2=O)NC1	human	oral, 20 mg/kg, single dose, healthy volunteers	4 h
